Test results from ChEMBL document CHEMBL3272132, “Centrally acting emetics. 10. Rigid dopamine congeners derived from octahydrobenzo[f]quinoline” (J Med Chem, 1976).
The source made the active and inactive calls. The calls are words filed in the database; no cut-off is given here.

Tests used:
[1] = In vivo antagonist activity at dopamine receptor in pigeon assessed as inhibition of apomorphine-induced pecking behavior administered intramuscularly for 15 mins prior to apomorphine-challenge measured after 1 hr; type: functional; conditions: Columbidae, im
Method in brief: (§1)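 Pigeons were pretreated im with compound 15 min before im apomorphine hydrochloride (1.6 μmol/kg), and pecking frequency was quantified. Five pigeons per dose, three antagonist doses spaced at 0.3 log intervals.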

[2] = In vivo antagonist activity at dopamine receptor in pigeon assessed as inhibition of apomorphine-induced pecking behavior administered intramuscularly for 15 mins prior to apomorphine-challenge measured after 1 hr relative to control; type: functional, Columbidae; method in brief: as §1
Canis familiaris [3] = test: Toxicity in sc dosed mongrel dog assessed as behavioral changes; type: organism-based, Canis lupus familiaris; conditions: in vivo
Felis catus [4] = test: Effect on 2 Hz stimulation of right cardioaccelerator nerve-induced positive chronotropic response in cat assessed as potentiation of change in heart rate up to 3.3 umol/kg, iv; type: functional, organism-based
Mus musculus = test: Hypothermic activity in mouse assessed as decrease in rectal temperature at 10 mg/kg, sc measured every 15 mins; type: functional; conditions: route subcutaneous
Felis catus [5] = species on record: Felis catus; test: Effect on 2 Hz transmural stimulation of right atrium-induced positive chronotropic response in cat assessed as concentration required for 50% potentiation of change in heart rate; type: functional, Cardiac atrium
Method in brief: (§2)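 Isolated cat right atria in Feigan's solution under transmural field stimulation: 2 Hz, 5 ms pulses, maximal voltage, 10 s trains every 5 min, activating adrenergic terminals. After control heart-rate increases were established, compound was added to the bath and its effect was read 5 min later. Estimated ID50 or 50%-potentiation concentration in μM.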

Canis familiaris [6] = test: In vivo antagonist activity at dopamine receptor in sc dosed mongrel dog assessed as inhibition of apomorphine-induced emesis pretreated for 15 mins followed by apomorphine-challenge measured after 1 hr; type: functional; conditions: Canis lupus familiaris
Method in brief: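 Dogs were given compound sc 15 min before sc apomorphine hydrochloride (100 μg/kg). Emesis frequency over 1 h was compared with the apomorphine control value in the same dogs.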

Canis familiaris [7] = test: In vivo agonist activity at dopamine receptor in mongrel dog assessed as induction of emesis up to 5 mg/kg, sc after 1 hr; type: functional, organism-based; design: dose 5 mg/kg; conditions: Canis lupus familiaris
Method in brief: (§3)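 Mongrel dogs, five per dose, with doses spaced at 0.3 log intervals and given sc. Emetic episodes were counted for 1 h after dosing. Apomorphine hydrochloride served as reference standard.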

Felis catus [8] = test: Effect on 2 Hz stimulation of right cardioaccelerator nerve-induced positive chronotropic response in iv dosed cat assessed as concentration required for 50% potentiation of change in heart rate; type: functional
Felis catus [9] = test: Effect on 2 Hz stimulation of right cardioaccelerator nerve-induced positive chronotropic response in iv dosed cat assessed as inhibition of change in heart rate in presence of haloperidol; type: functional, organism-based
Method in brief: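 Cat right cardioaccelerator nerve preparation with 2 Hz stimulation and heart-rate response recorded. Haloperidol (100 μg/kg) was given iv before the iv test compound, then inhibition of the nerve-evoked heart-rate increase was assessed.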

Felis catus [10] = species on record: Felis catus; test: Effect on 2 Hz transmural stimulation of right atrium-induced positive chronotropic response in cat assessed as inhibition of change in heart rate; type: functional, Cardiac atrium; method in brief: as §2
Felis catus [11] = test: Effect on 2 Hz stimulation of right cardioaccelerator nerve-induced positive chronotropic response in iv dosed cat assessed as concentration required for 50% inhibition of change in heart rate; type: functional
Canis familiaris [12] = test: In vivo agonist activity at dopamine receptor in sc dosed mongrel dog assessed as induction of emesis after 1 hr relative to apomorphine; type: functional, Canis lupus familiaris; method in brief: as §3
Columbidae = test: In vivo agonist activity at dopamine receptor in pigeon assessed as induction of pecking behavior administered intramuscularly after 1 hr; type: functional, organism-based
Method in brief: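 Pigeons were given compound intramuscularly, and pecking frequency was recorded for 1 h afterwards. Apomorphine hydrochloride served as reference standard.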

Felis catus [13] = test: Effect on 2 Hz stimulation of right cardioaccelerator nerve-induced positive chronotropic response in cat assessed as potentiation of change in heart rate up to 3.5 umol/kg, iv; type: functional, organism-based

Question: Which ED50 [1] does the source give for `Br.CN1CCC[C@@H]2c3ccc(O)cc3CC[C@@H]21` here?
Answer: 16.5 µmol/kg

Question: And the “fold change (FC)” value [2]?
Answer: 0.1

Question: And the Activity (Canis familiaris [3])?
Answer: Non-toxic

Question: And the Activity (Felis catus [4])?
Answer: inactive

Question: And the T (Mus musculus)?
Answer: 2.3 °C

Question: What about the Activity (Felis catus [5]) of the same compound?
Answer: 3.9 µM

Question: What about the ED50 (Canis familiaris [6]) of the same compound?
Answer: 10 µmol/kg

Question: What about the Activity (Canis familiaris [7]) of the same compound?
Answer: inactive

Question: What about the Activity (Felis catus [8]) of the same compound?
Answer: <=3.3 umol/Kg

Question: What does the source list for `Br.CN1CCC[C@H]2c3ccc(O)c(O)c3CC[C@@H]21` (relative stereo)?
Answer: inhibition (Felis catus [9]): inactive; ID50 (Felis catus [10]): 3.2 ×10⁻³ microM; T (Mus musculus): 4.4 °C; Activity (Felis catus [11]): 0.0052 µmol/kg; fold change (FC) (Canis familiaris [12]): 6.1

Question: With `Br.CN1CCC[C@@H]2c3cccc(O)c3CC[C@@H]21` (relative stereo) as the compound, how does the ED50 [1] read?
Answer: 3.8 µmol/kg

Question: What about the “fold change (FC)” value [2] of the same compound?
Answer: 0.44

Question: What about the Activity (Canis familiaris [3]) of the same compound?
Answer: Non-toxic

Question: And the T (Mus musculus)?
Answer: 0 °C

Question: What about the ED50 (Canis familiaris [6]) of the same compound?
Answer: 6 µmol/kg

Question: What about the Activity (Canis familiaris [7]) of the same compound?
Answer: inactive

Question: And the Activity (Felis catus [8])?
Answer: >3.3 µmol/kg

Question: With `COc1ccc2c(c1OC)CC[C@H]1[C@@H]2CCCN1C` (relative stereo) as the compound, how does the ED50 [1] read?
Answer: 1.7 µmol/kg

Question: And the “fold change (FC)” value [2]?
Answer: 1

Question: And the Activity (Canis familiaris [3])?
Answer: Non-toxic

Question: What about the Activity (Canis familiaris [7]) of the same compound?
Answer: inactive

Question: For `CN1CCc2cccc3c2[C@H]1Cc1ccc(O)c(O)c1-3.CN1CCc2cccc3c2[C@H]1Cc1ccc(O)c(O)c1-3.Cl.Cl.O` [APOMORPHINE HYDROCHLORIDE], which Activity (Canis familiaris [3]) is on record?
Answer: Non-toxic

Question: And the T (Mus musculus)?
Answer: 3.6 °C

Question: What about the Activity (Columbidae) of the same compound?
Answer: Active

Question: With `COc1ccc2c(c1OC)CC[C@H]1[C@H]2CCCN1C` (relative stereo) as the compound, how does the ED50 [1] read?
Answer: 15.1 µmol/kg

Question: What about the “fold change (FC)” value [2] of the same compound?
Answer: 0.11

Question: What about the Activity (Canis familiaris [3]) of the same compound?
Answer: Non-toxic

Question: And the Activity (Canis familiaris [7])?
Answer: inactive

Question: With `CN1CCC[C@H]2c3ccccc3CC[C@@H]21` (relative stereo) as the compound, how does the ED50 [1] read?
Answer: 2.2 µmol/kg

Question: And the “fold change (FC)” value [2]?
Answer: 0.74

Question: And the Activity (Canis familiaris [3])?
Answer: Non-toxic

Question: What about the Activity (Felis catus [13]) of the same compound?
Answer: inactive

Question: And the T (Mus musculus)?
Answer: 2.6 °C

Question: What about the Activity (Felis catus [5]) of the same compound?
Answer: 7.8 µM

Question: What about the ED50 (Canis familiaris [6]) of the same compound?
Answer: 4.1 µmol/kg

Question: What about the Activity (Canis familiaris [7]) of the same compound?
Answer: inactive

Question: And the Activity (Felis catus [8])?
Answer: <=3.5 umol/Kg

Question: For `Br.CN1CCC[C@H]2c3cccc(O)c3CC[C@@H]21` (relative stereo), which ED50 [1] is on record?
Answer: 2.2 µmol/kg

Question: What about the “fold change (FC)” value [2] of the same compound?
Answer: 0.76

Question: What about the Activity (Canis familiaris [3]) of the same compound?
Answer: Non-toxic

Question: What about the inhibition (Felis catus [9]) of the same compound?
Answer: inactive

Question: What about the ID50 (Felis catus [10]) of the same compound?
Answer: 1 ×10⁻¹ microM

Question: And the T (Mus musculus)?
Answer: 1.4 °C

Question: And the Activity (Felis catus [11])?
Answer: >2.1 µmol/kg

Question: What about the “fold change (FC)” value (Canis familiaris [12]) of the same compound?
Answer: 0.03

Question: Which ED50 [1] does the source give for `Br.CN1CCC[C@H]2c3ccc(O)cc3CC[C@@H]21` (relative stereo) here?
Answer: 9 µmol/kg

Question: What about the “fold change (FC)” value [2] of the same compound?
Answer: 0.18

Question: And the Activity (Canis familiaris [3])?
Answer: Non-toxic

Question: What about the Activity (Felis catus [4]) of the same compound?
Answer: inactive

Question: And the T (Mus musculus)?
Answer: 2.4 °C

Question: What about the Activity (Felis catus [5]) of the same compound?
Answer: 12.7 µM

Question: What about the ED50 (Canis familiaris [6]) of the same compound?
Answer: 4.3 µmol/kg

Question: What about the Activity (Canis familiaris [7]) of the same compound?
Answer: inactive

Question: And the Activity (Felis catus [8])?
Answer: <=3.3 umol/Kg

Question: With `Br.CN1CCC[C@@H]2c3ccc(O)c(O)c3CC[C@@H]21` (relative stereo) as the compound, how does the ED50 [1] read?
Answer: 8.3 µmol/kg

Question: What about the “fold change (FC)” value [2] of the same compound?
Answer: 0.2

Question: What about the inhibition (Felis catus [9]) of the same compound?
Answer: inactive

Question: What about the ID50 (Felis catus [10]) of the same compound?
Answer: 4.7 ×10⁻² microM

Question: And the T (Mus musculus)?
Answer: 1.6 °C

Question: And the Activity (Felis catus [11])?
Answer: 0.59 µmol/kg

Question: What about the “fold change (FC)” value (Canis familiaris [12]) of the same compound?
Answer: 0.02

Question: What does the source list for `CN1CCC[C@@H]2c3ccccc3CC[C@@H]21` (relative stereo)?
Answer: ED50 [1]: 2.7 µmol/kg; fold change (FC) [2]: 0.61; Activity (Canis familiaris [3]): Non-toxic; Activity (Felis catus [13]): inactive; T (Mus musculus): 1.6 °C; Activity (Felis catus [5]): 1.6 µM; ED50 (Canis familiaris [6]): 8.8 µmol/kg; Activity (Canis familiaris [7]): inactive; Activity (Felis catus [8]): <=3.5 umol/Kg
